Data published in ChEMBL document CHEMBL3526077, “Prediction of human metabolism of FK3453 by aldehyde oxidase using chimeric mice transplanted with human or rat hepatocytes” (Drug Metab Dispos, 2012).

How the values were obtained:
[1] = Retention time of the compound by UV/mass spectrometry; type: physicochemical
Procedure, shortened: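 Retention time on Acquity BEH C18 column (1.7 µm, 2.1×100 mm). Mobile phase 5 mM ammonium formate with 5% acetonitrile against acetonitrile, at 0.2 mL/min. Gradient: 100:0 to 2.5 min, linear to 65:35 by 25 min, 10:90 to 27 min. Detection by UV at 254 nm and MS.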

[2] = Total clearance in rat at 3 mg/kg, iv; type: ADME, organism-based; set-up: dose 3 mg/kg, route intravenous; conditions: in vivo
[3] = Cmax in rat at 3.2 mg/kg, po; type: ADME, organism-based; set-up: dose 3.2 mg/kg, route oral; conditions: in vivo
[4] = Drug excretion in urine of chimeric mouse transplanted with human hepatocytes at 3 mg/kg, iv as single dose; type: ADME, organism-based, Hepatocyte; set-up: dose 3 mg/kg, route intravenous; conditions: read-out: Drug excretion
Procedure, shortened: (§1)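 After a 3 mg/kg i.v. dose, pooled urine and feces were collected from metabolic cages over 0–24 hr (n=3). Samples were homogenized in 10 volumes of water, mixed with acetonitrile and analysed by UPLC (UV 254 nm) and LC/MS/MS. Excretion expressed as % of dose.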

[5] = Drug excretion in feces of chimeric mouse transplanted with rat hepatocytes at 3 mg/kg, iv as single dose; type: ADME, organism-based, Hepatocyte; set-up: dose 3 mg/kg, route intravenous; conditions: read-out: Drug excretion; procedure, shortened: as §1
[6] = AUC in chimeric mouse transplanted with human hepatocytes at 3 mg/kg, po; type: ADME, organism-based, Hepatocyte; set-up: dose 3 mg/kg, route oral
Procedure, shortened: (§2)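 Single 3 mg/kg oral dose of compound in 50% PEG400 with equimolar HCl in saline to h-PXB or r-PXB mice (n=3~4). Orbital-vein blood (heparinized) taken over 0–6 hr; plasma stored at -30°C and assayed by LC/MS/MS. Non-compartmental analysis: Cmax from observed values, AUC by trapezoidal rule extrapolated to infinity, CLoral = Dose/AUCpo.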

aldehyde oxidase = biological target: T1, aldehyde oxidase (Rattus norvegicus, UniProt Q9Z0U5); assay: Activity of aldehyde oxidase in hepatocytes isolated from chimeric mouse transplanted with rat hepatocytes assessed as enzyme-mediated drug metabolism measured as compound remaining at 10 uM after 2 hrs by LC/MS/MS analysis; type: ADME, cell-based, Hepatocyte; conditions: read-out: Stability
T1 sequence (Q9Z0U5 whole entry): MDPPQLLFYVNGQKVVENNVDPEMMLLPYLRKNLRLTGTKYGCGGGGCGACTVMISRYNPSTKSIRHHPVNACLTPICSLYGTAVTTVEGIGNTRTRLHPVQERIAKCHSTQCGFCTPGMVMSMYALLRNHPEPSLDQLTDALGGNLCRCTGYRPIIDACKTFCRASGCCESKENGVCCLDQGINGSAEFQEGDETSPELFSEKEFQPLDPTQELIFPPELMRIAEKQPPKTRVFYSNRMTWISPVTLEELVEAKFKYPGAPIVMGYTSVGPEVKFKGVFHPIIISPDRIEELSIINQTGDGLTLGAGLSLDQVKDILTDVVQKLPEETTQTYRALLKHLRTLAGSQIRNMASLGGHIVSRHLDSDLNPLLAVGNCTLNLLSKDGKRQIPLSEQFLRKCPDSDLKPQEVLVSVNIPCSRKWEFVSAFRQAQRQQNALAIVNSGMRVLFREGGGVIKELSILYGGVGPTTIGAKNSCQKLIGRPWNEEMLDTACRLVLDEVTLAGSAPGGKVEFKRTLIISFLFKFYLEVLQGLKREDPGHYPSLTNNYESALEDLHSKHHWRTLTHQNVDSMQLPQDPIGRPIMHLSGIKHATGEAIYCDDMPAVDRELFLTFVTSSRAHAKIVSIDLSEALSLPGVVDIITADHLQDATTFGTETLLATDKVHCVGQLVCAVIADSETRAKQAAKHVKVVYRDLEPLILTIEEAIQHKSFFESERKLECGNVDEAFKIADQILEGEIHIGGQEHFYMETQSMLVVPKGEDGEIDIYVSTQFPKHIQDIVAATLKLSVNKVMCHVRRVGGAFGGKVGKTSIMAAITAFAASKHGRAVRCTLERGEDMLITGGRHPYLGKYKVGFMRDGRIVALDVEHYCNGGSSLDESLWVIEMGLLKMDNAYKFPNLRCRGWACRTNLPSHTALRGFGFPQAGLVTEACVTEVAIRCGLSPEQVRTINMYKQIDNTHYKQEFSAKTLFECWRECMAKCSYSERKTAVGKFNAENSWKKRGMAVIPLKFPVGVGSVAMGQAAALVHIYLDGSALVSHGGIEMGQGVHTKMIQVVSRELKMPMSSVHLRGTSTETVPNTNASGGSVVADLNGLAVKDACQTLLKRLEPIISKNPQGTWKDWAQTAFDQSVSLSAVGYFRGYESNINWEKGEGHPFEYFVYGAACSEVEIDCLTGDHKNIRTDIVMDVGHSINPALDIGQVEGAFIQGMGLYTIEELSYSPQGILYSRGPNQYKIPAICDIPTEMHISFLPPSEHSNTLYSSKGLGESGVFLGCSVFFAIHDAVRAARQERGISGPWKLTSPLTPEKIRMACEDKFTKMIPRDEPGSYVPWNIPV
Procedure, shortened: (§3)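 Fresh hepatocytes from h-PXB mice (mouse cells removed with 66Z rat IgG and anti-rat IgG magnetic beads) or r-PXB mice, 1×10^6 cells/mL in serum-free Krebs-Henseleit buffer. Incubated with 10 μM compound (0.5% acetonitrile) at 37°C under 5% CO₂/95% O₂ with shaking, sampled 0–2 hr. Quenched with acetonitrile, analysed by LC/MS/MS, n=3. CLint derived from first-order depletion rate constant.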

[7] = Plasma protein binding in human by equilibrium dialysis method; type: ADME, cell-free; conditions: read-out: PPB (converted)
[8] = Plasma protein binding in chimeric mouse transplanted with rat hepatocytes by equilibrium dialysis method; type: ADME, cell-free, Hepatocyte; conditions: read-out: PPB (converted)
Procedure, shortened: (§4)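 Compound at 1 µg/mL incubated in plasma of h-PXB or r-PXB mice; bound fraction determined by equilibrium dialysis.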

[9] = Total clearance in chimeric mouse transplanted with human hepatocytes at 3 mg/kg, iv; type: ADME, organism-based, Hepatocyte; set-up: dose 3 mg/kg, route intravenous
Procedure, shortened: (§5)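 Single 3 mg/kg intravenous dose in 10% DMSO, 10% PEG400 with equimolar HCl in saline to h-PXB or r-PXB mice (n=3~4). Orbital-vein plasma collected over 0–6 hr and measured by LC/MS/MS. Non-compartmental analysis; AUC by trapezoidal rule extrapolated to infinity; CLt = Dose/AUCiv.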

[10] = Half life in chimeric mouse transplanted with rat hepatocytes at 3 mg/kg, iv; type: ADME, organism-based, Hepatocyte; set-up: dose 3 mg/kg, route intravenous; procedure, shortened: as §5
[11] = Plasma protein binding in chimeric mouse transplanted with human hepatocytes by equilibrium dialysis method; type: ADME, cell-free, Hepatocyte; conditions: read-out: PPB (converted); procedure, shortened: as §4
[12] = Drug excretion in urine of chimeric mouse transplanted with rat hepatocytes at 3 mg/kg, iv as single dose; type: ADME, organism-based, Hepatocyte; set-up: dose 3 mg/kg, route intravenous; conditions: read-out: Drug excretion; procedure, shortened: as §1
[13] = Clearance in chimeric mouse transplanted with human hepatocytes at 3 mg/kg, po; type: ADME, organism-based, Hepatocyte; set-up: dose 3 mg/kg, route oral; procedure, shortened: as §2
[14] = Oral bioavailability in chimeric mouse transplanted with rat hepatocytes at 3 mg/kg; type: ADME, organism-based, Hepatocyte
[15] = Cmax in human at 10 mg, po; type: ADME, organism-based; set-up: dose 10 mg, route oral; conditions: in vivo
[16] = Clearance in chimeric mouse transplanted with rat hepatocytes at 3 mg/kg, po; type: ADME, organism-based, Hepatocyte; set-up: dose 3 mg/kg, route oral; procedure, shortened: as §2
[17] = Intrinsic clearance in hepatocytes isolated from chimeric mouse transplanted with rat hepatocytes assessed as per million cells at 10 uM after 2 hrs by LC/MS/MS analysis; type: ADME, cell-based, Hepatocyte; conditions: read-out: CLH; procedure, shortened: as §3

CC(C)n1nc(-c2cnc(N)nc2-c2ccccc2)ccc1=O
Retention_time [1]: 20 min
clearance [2]: 10.8 mL/min/kg
Cmax [3]: 544 ng/mL
dose excreted [4]: 0.1%
dose excreted [5]: 1.1%
AUC [6]: 214 ng·h/mL
remaining at 2 h, 10 µM (aldehyde oxidase): 58.4%
fraction unbound [7]: 0.228
fraction unbound [8]: 0.233
clearance [9]: 70.7 mL/min/kg
half-life [10]: 48 min
fraction unbound [11]: 0.205
dose excreted [12]: 0.1%
CL/F [13]: 234 mL/min/kg
bioavailability [14]: 52.6%
Cmax [15]: 1.5 ng/mL
CL/F [16]: 61.6 mL/min/kg
hepatocyte CLint at 10 µM [17]: 5 µL/min/1e6 cells
